Source: ChEMBL document CHEMBL3997800, “Discovery of Multitarget Agents Active as Broad-Spectrum Antivirals and Correctors of Cystic Fibrosis Transmembrane Conductance Regulator for Associated Pulmonary Diseases” (J Med Chem, 2017)
Active and inactive are the calls of the source. The rule behind the calls is not given here.

Tests used:
[1] = Selectivity index, ratio of CC50 for human RD cells to EC50 for Enterovirus 71; assay type: toxicity; conditions: read-out: Ratio CC50/EC50
Outline: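 SI is CC50/EC50. CC50 is from the MTS assay on uninfected RD cells and EC50 from the EV71 CPE-reduction assay, both medians of three dose-response curves run in parallel.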

[2] = Inhibition of full length recombinant His6-tagged PI4K3beta (unknown origin) expressed in Sf9 insect cells using PI : PS as substrate in presence of [gamma-33P]-ATP by scintillation counting method; parameters: species or system Homo sapiens
[3] = tested on: Cystic fibrosis transmembrane conductance regulator (Homo sapiens), P13569 [F508del]; assay: Potentiator activity at CFTR F508 deletion mutant (unknown origin) expressed in HEK293 cells assessed as increase in aninon permeability at 10 uM […] by YFP probe based imaging method; assay type: cell-based
Chain of Cystic fibrosis transmembrane conductance regulator (Homo sapiens), P13569 [F508del] (P13569 as listed by the source): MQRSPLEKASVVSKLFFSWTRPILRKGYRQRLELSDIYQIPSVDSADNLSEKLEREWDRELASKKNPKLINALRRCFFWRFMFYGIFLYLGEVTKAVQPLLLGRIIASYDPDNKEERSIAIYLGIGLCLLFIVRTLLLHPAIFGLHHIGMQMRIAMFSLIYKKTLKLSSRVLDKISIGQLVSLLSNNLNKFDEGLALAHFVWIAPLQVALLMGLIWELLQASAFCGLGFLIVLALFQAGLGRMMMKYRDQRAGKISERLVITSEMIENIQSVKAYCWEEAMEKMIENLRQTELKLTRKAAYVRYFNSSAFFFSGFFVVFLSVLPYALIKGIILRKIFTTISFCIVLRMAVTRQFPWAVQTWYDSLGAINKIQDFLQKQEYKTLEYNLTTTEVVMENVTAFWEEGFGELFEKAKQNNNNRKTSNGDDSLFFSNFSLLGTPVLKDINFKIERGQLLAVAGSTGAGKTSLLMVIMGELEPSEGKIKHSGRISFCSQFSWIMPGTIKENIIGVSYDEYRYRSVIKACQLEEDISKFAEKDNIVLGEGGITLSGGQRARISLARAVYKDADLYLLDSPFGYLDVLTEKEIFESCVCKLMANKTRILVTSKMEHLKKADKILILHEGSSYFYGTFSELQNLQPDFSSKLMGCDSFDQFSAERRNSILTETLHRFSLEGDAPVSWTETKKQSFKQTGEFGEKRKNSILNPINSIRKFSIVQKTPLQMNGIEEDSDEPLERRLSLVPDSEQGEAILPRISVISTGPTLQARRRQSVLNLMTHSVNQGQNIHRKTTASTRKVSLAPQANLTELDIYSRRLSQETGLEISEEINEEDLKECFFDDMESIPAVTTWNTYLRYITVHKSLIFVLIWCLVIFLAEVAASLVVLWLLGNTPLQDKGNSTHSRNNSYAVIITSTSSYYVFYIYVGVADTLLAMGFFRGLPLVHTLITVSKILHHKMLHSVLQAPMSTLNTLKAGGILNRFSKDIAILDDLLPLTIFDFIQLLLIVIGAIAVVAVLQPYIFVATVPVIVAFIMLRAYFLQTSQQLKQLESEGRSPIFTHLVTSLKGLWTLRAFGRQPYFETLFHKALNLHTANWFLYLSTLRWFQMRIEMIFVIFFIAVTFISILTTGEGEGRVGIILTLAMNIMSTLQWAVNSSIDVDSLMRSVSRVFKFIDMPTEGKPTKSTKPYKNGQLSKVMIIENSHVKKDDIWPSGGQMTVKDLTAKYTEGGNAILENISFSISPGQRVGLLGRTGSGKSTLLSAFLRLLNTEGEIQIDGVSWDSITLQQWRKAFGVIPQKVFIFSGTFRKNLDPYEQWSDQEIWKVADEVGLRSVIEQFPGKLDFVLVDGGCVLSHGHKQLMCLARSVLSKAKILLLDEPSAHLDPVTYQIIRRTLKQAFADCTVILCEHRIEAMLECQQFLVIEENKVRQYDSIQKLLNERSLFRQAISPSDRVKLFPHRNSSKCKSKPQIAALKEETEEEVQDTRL

[4] = target: PI3-kinase p110-alpha/p85-alpha (Homo sapiens) (UniProt P27986+P42336); assay: Inhibition of full length recombinant human N-terminal His6-tagged PI3Kalpha (1 to 1068 residues)/full length human N-terminal myc-tagged P85alpha (1 to 724 residues) expressed in Sf9 insect cells assessed as residual activity at 100 uM using PI : PS as substrate in presence of [gamma-33P]-ATP by scintillation counting method relative to control
[5] = Cytotoxicity against human RD cells after 2 to 3 days by MTS method; assay type: cell-based
Outline: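 Uninfected RD cells, 20 000/well in 2% FCS medium, run in parallel with the antiviral assay. Three 8-step 1:5 dilution series from 100 μM, 2-3 days. Read-out by 5% MTS, 1.5 h at 37 °C, absorbance 498 nm, as % of untreated controls. CC50 is the 50% metabolic activity point, median of 3 curves.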

[6] = Inhibition of full length recombinant His6-tagged PI4K3alpha (unknown origin) expressed in Sf9 insect cells assessed as residual activity at 100 uM using PI : PS as substrate in presence of [gamma-33P]-ATP by scintillation counting method relative to control; conditions: Homo sapiens
Enterovirus A71 [7] = assay: Antiviral activity against Enterovirus 71 infected in RD cells assessed as reduction in virus-induced cytopathic effect incubated for 2 to 3 days; assay type: functional, cell-based
Outline: (§1)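 RD cells seeded at 20 000/well in MEM with 2% FCS and infected with EV71. Three 8-step 1:5 dilution series from 100 μM. Incubated 2-3 days until maximal CPE, then scored for CPE reduction. EC50 is the median of three dose-response curves.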

Enterovirus A71 [8] = assay: Antiviral activity against Enterovirus 71 infected in RD cells assessed as reduction in virus-induced cytopathic effect; assay type: functional, cell-based; conditions: Enterovirus A; outline: as §1
enterovirus D68 = assay: Antiviral activity against Enterovirus 68 after 2 to 3 days; assay type: functional
[9] = Selectivity index, ratio of CC50 for human RD cells assessed as change in cell morphology to EC50 for Enterovirus 71; assay type: toxicity; conditions: read-out: Ratio CC50/EC50
Outline: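 SI is CC50/EC50. CC50 is from microscopically detected morphology change in uninfected RD cells and EC50 from the EV71 CPE-reduction assay in RD cells.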

rhinovirus B14 = assay: Antiviral activity against Rhinovirus 14 after 2 to 3 days by cell based MTS assay; assay type: functional
[10] = Cytotoxicity against human RD cells assessed as change in cell morphology by microscopic method; assay type: cell-based
Outline: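 Uninfected, compound-treated RD cells were inspected by microscope. CC50 was taken from microscopically detectable alteration of cell morphology.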

rhinovirus A2 = assay: Antiviral activity against Rhinovirus 2 after 2 to 3 days by cell based MTS assay; assay type: functional
Poliovirus 1 = assay: Antiviral activity against Poliovirus 1 after 2 to 3 days by cell based MTS assay; assay type: functional; conditions: Enterovirus C
Outline: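 Vero cells seeded at 20 000/well in MEM with 2% FCS. Three 8-step 1:5 dilution series from 100 μM, then virus, then cells; 2–3 days until maximal CPE. Read-out: 5% MTS for 1.5 h at 37°C, absorbance at 498 nm, expressed as % of untreated controls. EC50 taken as the median of 3 dose-response curves.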

Echovirus E11 = assay: Antiviral activity against Echovirus 11 after 2 to 3 days; assay type: functional; conditions: Enterovirus B
Coxsackievirus B3 = assay: Antiviral activity against Coxsackievirus B3 after 2 to 3 days by cell based MTS assay; assay type: functional; conditions: Enterovirus B
[11] = tested on: Cystic fibrosis transmembrane conductance regulator (Homo sapiens), P13569 [F508del]; assay: Corrector activity at CFTR F508 deletion mutant (unknown origin) expressed in HEK293 cells assessed as increase in steady-state level of F508 deletion mutant at plasma membrane at 10 uM preincubated for 24 hrs followed by compound washout by pHTomato dye based fluorescence imaging method; assay type: cell-based
Outline: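 HEK293 cells were transiently transfected (Lipofectamine 2000) with F508del-CFTR-pHTomato plus co-expressed soluble eGFP, then kept 24 h at 37 °C. Next, 24 h at 30 °C with 10 μM drug. Imaging in pH 7.4 HEPES buffer, then extracellular pH shifted to ~6.5 (MES) and ~8.8 (Tris). The eGFP-normalized fluorescence rise (ΔF) estimates membrane CFTR.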

[12] = Enterovirus A, RD, read-out: EC50

SMILES	selectivity ratio [1]	IC50 ([2]; read-out: IC50)	Activity [3]	Activity [4]	CC50 [5]	Activity [6]	EC50 (Enterovirus A71 [7]; [12])	EC50 (Enterovirus A71 [7])	also measured
COc1cccc(Nc2nc(-c3sc(NC(C)=O)nc3C)cs2)c1	5.9	1.55 µM	inactive	51%	9.17 µM	71%	1.2 µM		
CC(=O)c1cccc(NC(=S)Nc2cccc(NC(=O)C(C)(C)C)c2)c1								Not Active	IC50 [2]: Not Active
CC(=O)c1cccc(Nc2nc(-c3sc(NC(=O)NC4CCCCC4)nc3C)cs2)c1	4.4	1.82 µM			8.87 µM		2 µM		
COc1ccc(-c2c(C)nn3c(NCCN4CCOCC4)cc(C)nc23)cc1OC									EC50 (Enterovirus A71 [8]): 0.73 µM
CC(=O)Nc1cccc(NC(=S)Nc2cccc(C(C)=O)c2)c1								Not Active	IC50 [2]: Not Active
CC(=O)c1cccc(Nc2nc(-c3sc(NC(=O)C(C)(C)C)nc3C)cs2)c1	29.4	0.32 µM	inactive	93%	7.94 µM	71%	0.27 µM		EC50 (enterovirus D68; Enterovirus D, read-out: EC50): 1.38 µM; selectivity ratio [9]: 32.7; EC50 (rhinovirus B14; Rhinovirus B, read-out: EC50): 4.85 µM; CC50 [10]: 8.83 µM; EC50 (rhinovirus A2; Rhinovirus A, read-out: EC50): 2.01 µM; EC50 (Poliovirus 1): < 1.41 µM; EC50 (Echovirus E11): 0.72 µM
CC(=O)c1cccc(Nc2nc(-c3sc(NC(=O)NCc4ccc(Cl)cc4)nc3C)cs2)c1	4.4	3.95 µM			20.9 µM		4.77 µM		
CC(=O)c1cccc(Nc2nc(-c3sc(NC(=O)c4ccc(C)cc4)nc3C)cs2)c1		> 50 µM					> 55.7 µM		
CC(=O)c1cccc(Nc2nc(-c3sc(NC(=O)Nc4ccccc4)nc3C)cs2)c1		7.69 µM						Not Active	
CC(=O)Nc1nc(C)c(-c2csc(Nc3cccc(C(C)=O)c3)n2)s1	17.9	0.48 µM	inactive	37%	16.5 µM	52%	0.92 µM		EC50 (enterovirus D68): Not Active; EC50 (Coxsackievirus B3): 2.17 µM; selectivity ratio [9]: 10.6; EC50 (rhinovirus B14; Rhinovirus B, read-out: EC50): > 268 µM; CC50 [10]: 9.73 µM; EC50 (rhinovirus A2): Not Active; EC50 (Poliovirus 1): 3.09 µM; EC50 (Echovirus E11): 1.57 µM
CC(=O)c1cccc(Nc2nc(-c3sc(NC(=S)NC4CCCCC4)nc3C)cs2)c1		> 50 µM						Not Active	
CC(=O)Nc1nc(C)c(-c2c[nH]c(Nc3cccc(C(C)=O)c3)n2)s1		> 50 µM			85.7 µM		> 90.2 µM		CC50 [10]: 64.2 µM
COc1ccc(Cl)cc1Nc1nnc(-c2csc(NC(=O)C(C)(C)C)n2)o1								Not Active	IC50 [2]: Not Active
CC(=O)c1cccc(Nc2nc(-c3sc(NC(=O)NC45CC6CC(CC(C6)C4)C5)nc3C)cs2)c1		12.4 µM						Not Active	
CCC(=O)Nc1nc(C)c(-c2csc(Nc3ccc(N(C)C)cc3)n2)s1	6	50 µM			51.6 µM		8.58 µM		CC50 [10]: 142 µM
CC(=O)Nc1nc(C)c(-c2csc(Nc3cccc(O)c3)n2)s1		2.63 µM						Not Active	
CC(=O)c1cccc(Nc2nc(-c3sc(NC(=O)c4ccccc4)nc3C)cs2)c1	11.3	18.9 µM	inactive	54%	5.75 µM	81%	0.51 µM		EC50 (enterovirus D68): Not Active; EC50 (Coxsackievirus B3): 2.19 µM; selectivity ratio [9]: 23.1; EC50 (rhinovirus B14; Rhinovirus B, read-out: EC50): > 230 µM; CC50 [10]: 11.8 µM; EC50 (rhinovirus A2; Rhinovirus A, read-out: EC50): 2.05 µM; Activity [11]: Active; EC50 (Poliovirus 1): 2.23 µM; EC50 (Echovirus E11): 1.77 µM
CCC(=O)Nc1nc(C)c(-c2csc(Nc3cccc(C(C)=O)c3)n2)s1	26.6	0.27 µM	inactive	40%	10.1 µM	72%	0.38 µM		EC50 (enterovirus D68): Not Active; EC50 (Coxsackievirus B3): 2.16 µM; selectivity ratio [9]: 23.6; EC50 (rhinovirus B14): Not Active; CC50 [10]: 6.37 µM; EC50 (rhinovirus A2; Rhinovirus A, read-out: EC50): > 259 µM; Activity [11]: Active; EC50 (Poliovirus 1): < 1.52 µM; EC50 (Echovirus E11): 0.97 µM
CC(=O)c1cccc(Nc2nc(-c3sc(NC(=O)c4ccc(I)cc4)nc3C)cs2)c1		> 50 µM					> 44.6 µM		
CC(=O)Nc1nc(C)c(-c2csc(Nc3ccc(C(C)=O)cc3)n2)s1	8.2	3.71 µM	inactive	100%	5.59 µM	73%	0.68 µM		
CC(=O)c1cccc(Nc2nc(-c3sc(NC(=O)C(F)(F)F)nc3C)cs2)c1	12.9	21.9 µM	inactive	85%	25.8 µM	73%	2 µM		EC50 (Coxsackievirus B3): 3.87 µM; selectivity ratio [9]: 15; EC50 (rhinovirus B14; Rhinovirus B, read-out: EC50): 10.6 µM; CC50 [10]: 30.1 µM; EC50 (rhinovirus A2; Rhinovirus A, read-out: EC50): 10.6 µM; EC50 (Poliovirus 1): 2.86 µM; EC50 (Echovirus E11): 3.51 µM
CC(=O)Nc1nc(C)c(-c2csc(Nc3ccccc3)n2)s1	9.64	2.48 µM	inactive	81%	18.6 µM	58%	1.93 µM		
CC(=O)c1cccc(Nc2nc(-c3sc(NC(=S)Nc4ccccc4)nc3C)cs2)c1		> 50 µM						Not Active	
COc1ccc(Cl)cc1Nc1nnc(-c2csc(NC(=O)C(C)(C)C)n2)s1								Not Active	IC50 [2]: Not Active
